These results are taken from ChEMBL document CHEMBL1143493, “Synthesis of 2-[3,5-substituted pyrazol-1-yl]-4,6-trisubstituted triazine derivatives as antimalarial agents” (2005).

≈ marks a conversion by molar mass, not a printed value.

The test system of this test is Plasmodium falciparum. The test can be described thus: Minimum inhibitory concentration against Plasmodium falciparum NF-54 after 40 hrs. In kind it is functional. The method in brief: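 Rieckmann-type microassay. NF-54 is kept in RPMI-1640 with 25 mM Hepes, 1% D-glucose, 0.23% NaHCO3 and 10% heat-inactivated human serum, then synchronized to ring stage with 5% D-sorbitol. Ring-stage parasites at about 1% parasitemia and 3% hematocrit are exposed in duplicate to […] for 36–40 h at 37 °C in a candle jar. Maturation is read on Giemsa smears. MIC is the concentration that completely blocks schizont maturation.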
As for `COc1cc(-c2cc(SC)n(-c3nc(N4CCN(Cc5ccccc5)CC4)nc(N4CCN(Cc5ccccc5)CC4)n3)n2)cc(OC)c1OC`, it took 50 µg/mL (≈ 70.6 µM) to inhibit growth (MIC).
In turn, `COc1cc(-c2cc(SC)n(-c3nc(N4CCN(c5ccccc5)CC4)nc(N4CCN(c5ccccc5)CC4)n3)n2)cc(OC)c1OC` came in with a minimum inhibitory concentration (MIC) of 50 µg/mL (≈ 73.5 µM).
With `COc1cc(-c2cc(SC)n(-c3nc(NC4CCCCC4)nc(NC4CCCCC4)n3)n2)cc(OC)c1OC`, it took 2 µg/mL (≈ 3.61 µM) to inhibit growth (MIC).
For `COc1ccc(-c2cc(SC)n(-c3nc(NCCN4CCOCC4)nc(NCCN4CCOCC4)n3)n2)cc1OC` the value was 2 µg/mL (≈ 3.41 µM).
For `COc1ccc(-c2cc(SC)n(-c3nc(NC4CCCCC4)nc(NC4CCCCC4)n3)n2)cc1OC` the value was 50 µg/mL (≈ 95.5 µM); for `COc1ccc(-c2cc(SC)n(-c3nc(NCc4ccccc4)nc(NCc4ccccc4)n3)n2)cc1OC`, over 50 µg/mL; for `COc1ccccc1CN1CCN(c2nc(N3CCN(Cc4ccccc4OC)CC3)nc(-n3nc(-c4cc(OC)c(OC)c(OC)c4)cc3SC)n2)CC1`, 50 µg/mL (≈ 65.1 µM).
For `COc1ccc(-c2cc(SC)n(-c3nc(N4CCN(Cc5ccccc5)CC4)nc(N4CCN(Cc5ccccc5)CC4)n3)n2)cc1OC` the value was 2 µg/mL (≈ 2.95 µM).
The molecule `COc1cc(-c2cc(SC)n(-c3nc(NCc4ccccc4)nc(NCc4ccccc4)n3)n2)cc(OC)c1OC` gave an MIC of 2 µg/mL (≈ 3.51 µM).
For `COc1ccccc1CN1CCN(c2nc(N3CCN(Cc4ccccc4OC)CC3)nc(-n3nc(-c4ccc(OC)c(OC)c4)cc3SC)n2)CC1` the value was 50 µg/mL (≈ 67.8 µM); for `COc1ccc(-c2cc(SC)n(-c3nc(Nc4ccccc4C)nc(Nc4ccccc4C)n3)n2)cc1OC`, 10 µg/mL (≈ 18.5 µM).
In the case of `COc1ccc(-c2cc(SC)n(-c3nc(N4CCCCC4)nc(N4CCCCC4)n3)n2)cc1OC`, the MIC was 10 µg/mL (≈ 20.2 µM).
For `COc1cc(-c2cc(SC)n(-c3nc(N4CCCCC4)nc(N4CCCCC4)n3)n2)cc(OC)c1OC` the value was over 50 µg/mL; for `COc1cc(-c2cc(SC)n(-c3nc(Nc4ccccc4C)nc(Nc4ccccc4C)n3)n2)cc(OC)c1OC`, 1 µg/mL (≈ 1.76 µM); for `COc1cc(-c2cc(SC)n(-c3nc(NCCN4CCOCC4)nc(NCCN4CCOCC4)n3)n2)cc(OC)c1OC`, 1 µg/mL (≈ 1.62 µM).
The molecule `COc1cc(-c2cc(SC)n(-c3nc(N4CCc5ccccc5C4)nc(N4CCc5ccccc5C4)n3)n2)cc(OC)c1OC` yielded an MIC of over 50 µg/mL.
For `COc1cc(-c2cc(SC)n(-c3nc(N4CCOCC4)nc(N4CCOCC4)n3)n2)cc(OC)c1OC` the value was over 50 µg/mL; for `COc1ccc(-c2cc(SC)n(-c3nc(N4CCOCC4)nc(N4CCOCC4)n3)n2)cc1OC`, 10 µg/mL (≈ 20 µM).
For `COc1ccc(-c2cc(SC)n(-c3nc(N4CCc5ccccc5C4)nc(N4CCc5ccccc5C4)n3)n2)cc1OC` the value was 50 µg/mL (≈ 84.5 µM); for `COc1ccc(-c2cc(SC)n(-c3nc(NCCCN4CCOCC4)nc(NCCCN4CCOCC4)n3)n2)cc1OC`, 10 µg/mL (≈ 16.3 µM).
For `CC1(C)N=C(N)N=C(N)N1c1ccc(Cl)cc1` [CYCLOGUANIL] the value was 64 µg/mL (≈ 254 µM).
Take `COc1ccc(-c2cc(SC)n(-c3nc(N4CCN(c5ccccc5)CC4)nc(N4CCN(c5ccccc5)CC4)n3)n2)cc1OC`: the MIC came out at 10 µg/mL (≈ 15.4 µM). This MIC is about 6.4-fold lower than that of the molecule before.
For `COc1cc(-c2cc(SC)n(-c3nc(NCCCN4CCOCC4)nc(NCCCN4CCOCC4)n3)n2)cc(OC)c1OC` the value was 10 µg/mL (≈ 15.5 µM).
